From PubChem BioAssay
Compounds with a hit are over-represented: about 1.5% of the library has one in this group of screens.
STAT3 inh: inhibitors of IL-6 induced STAT3 signaling; inhibition, % at 5.5 µM; 190,000 tested, 0.89% active; U3A cells, IL-6 STAT3-luciferase reporter, luminescence; host cell line lacks STAT1;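 active = inhibition above the mean inhibition across all screened compounds plus 3 SD, cut at about 44% in these data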
Hep lipid drop: modulators of hepatic lipid droplet formation; inhibition, % at 6.5 µM; AML12 mouse hepatocytes, oleate lipid droplets, BODIPY imaging; AID 1656; 240,000 tested, 0.4% active;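 active = lipid droplet intensity inhibited by at least 50%, with more than 500 cells counted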
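Material: mouse AML12 hepatocyte cell line, fixed after treatment; Timing: compound with oleate, overnight; Technique: high-content imaging of BODIPY-stained droplets and DAPI nuclei; Probe or stimulus: oleate, 100 µM final; Dosing: compound at 6.5 µM only.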
PPC-1+TRAIL kill: compounds killing PPC-1 cancer cells with TRAIL present (potentiator screen, no TRAIL-free arm); PPC-1 cells + TRAIL, ATPLite viability luminescence; AID 1443; 220,000 tested, 0.41% active; cell killing (% activity), % at 4 µM or 5 µM;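 active = cell killing above 50% in the first pass at 4 µM, then a duplicate retest at 5 µM averaging 50% or more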
Platelet DG rel: modulates dense granule release in human platelets; human platelet-rich plasma, SFLLRN dense granule ATP release, luminescence; inhibition, %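 (compounds screened at 7.5 µM in platelet-rich plasma)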; 300,000 tested, 0.22% active;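 active = mean replicate score, as percent of positive control, at or above 50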
TAG inh: reduces triacylglycerol accumulation in H9c2 cells. inhibition, % at 12.5 µM. Nile Red lipid (TAG) fluorescence; cells loaded with 200 µM oleic acid. 230,000 tested, 0.66% active;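 active = pattern-corrected inhibition of lipid staining of at least 50% with the nuclear-stain viability signal not falling by more than 50%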
STAT1 blocker: reduces IFN-gamma driven STAT1 reporter signal; NIH 3T3 STAT1-luciferase reporter, luminescence; inhibition, % at 5.5 µM; 200,000 tested, 0.35% active; AID 920;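 active = inhibition above a set limit, the mean inhibition across all tested compounds plus 3 SD, cut at about 34% in these data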
Of the large screens only hits and unclear results are named; the others gave an inactive call.

COc1ccc(-c2cc(C#N)nc(Oc3ccc(Cl)cc3)n2)cc1	none
COC(=O)CSc1nsc(SCC(=O)OC)c1C#N	none (no result: TAG inh)
Cc1c(C(=O)NCc2ccc(C(F)(F)F)cc2)sc(=O)n1Cc1ccc(S(=O)(=O)N(C)C)cc1	none (no result: STAT3 inh, Hep lipid drop, PPC-1+TRAIL kill, Platelet DG rel, STAT1 blocker)
C(=C\c1ccc2nncn2c1)/c1ccccc1	none (no result: STAT3 inh, Hep lipid drop, PPC-1+TRAIL kill, Platelet DG rel, STAT1 blocker)
CN(C)S(=O)(=O)c1cccc(NC(=O)CSc2nnnn2-c2ccccc2)c1	Platelet DG rel 50 (no result: STAT3 inh, STAT1 blocker)
Cc1ccc(C2C(C#N)=C(N)Oc3n[nH]c(-c4cccs4)c32)cc1 (stereo unspecified)	none
COc1ccc(OC)c(/C=N/Nc2nncn2/N=C/c2cc(OC)ccc2OC)c1	none (no result: TAG inh)
N#CN=CN1CC=C(c2ccc(Cl)cc2)CC1	none (no result: STAT3 inh, Hep lipid drop, PPC-1+TRAIL kill, Platelet DG rel, STAT1 blocker)
CCOC(=O)c1c(SCCN2CCCC2)n(-c2ccccc2)c(=S)n(-c2ccccc2)c1=O	TAG inh 82 (no result: STAT3 inh, Hep lipid drop, PPC-1+TRAIL kill, Platelet DG rel, STAT1 blocker)
COC(=O)c1sc2cc([N+](=O)[O-])cc(SCC(C)C)c2c1N	Hep lipid drop 56 (no result: TAG inh)
COc1cc2ncnc(Nc3cccc(Cl)c3)c2cc1OC	Hep lipid drop 65 (no result: STAT3 inh, Platelet DG rel, TAG inh, STAT1 blocker)
CCC(NC(=O)Nc1nnc(C(F)(F)F)s1)(C(F)(F)F)C(F)(F)F	STAT3 inh 99, STAT1 blocker 61 (no result: Hep lipid drop)
CCCCN1C2=C(C(=O)CCC2)C(c2ccc(Cl)c(Cl)c2)C2=C1c1ccccc1C2=O (stereo unspecified)	TAG inh 60 (no result: Hep lipid drop)
O=[N+]([O-])c1ccc(/C=C/C2=NN(c3ccccc3)C(c3ccco3)C2)o1 (stereo unspecified)	Hep lipid drop 54
c1ccc(-[n+]2nc(Nc3cccc4ccccc34)sc2-c2c3ccccc3cc3ccccc23)cc1	TAG inh 106 (no result: STAT3 inh, Hep lipid drop, PPC-1+TRAIL kill, Platelet DG rel, STAT1 blocker)
Cc1ccc2c(c1)Oc1ccc([N+](=O)[O-])cc1C(=O)N2	none
CCCOC(=O)c1ccc(NC(=O)/C=C/c2cccs2)cc1	Hep lipid drop 80 (no result: TAG inh)
CC(=O)Nc1cncc(-c2cccc(S(C)(=O)=O)c2)n1	none (no result: STAT3 inh, Hep lipid drop, PPC-1+TRAIL kill, Platelet DG rel, STAT1 blocker)
COCC(C)n1c(C)cc(C(=O)COC(=O)C2=NN(c3ccccc3)C(=O)CC2)c1C (stereo unspecified)	none
COc1cccc(/C=N/N2CCN(C3c4ccccc4-c4ccccc43)CC2)c1O	Hep lipid drop 57 (no result: STAT3 inh, STAT1 blocker)
O=C(O)c1ccc(Nc2nc3c(s2)CCCC3)cc1	STAT3 inh 80, STAT1 blocker 69 (no result: TAG inh)
O=c1c2c3nc4ccccc4nc3n(-c3ccc4c(c3)OCCO4)c2ncn1C1CCCC1	TAG inh 64 (no result: STAT3 inh, Hep lipid drop, Platelet DG rel, STAT1 blocker)
CC(=O)Nc1cnc(NC(=O)c2cccc(F)c2)cc1C	none
CC1CCc2c(sc3nc(C(C)(C)C)nc(N4CCN(C(=O)CCl)CC4)c23)C1 (stereo unspecified)	TAG inh 91 (no result: STAT3 inh, PPC-1+TRAIL kill, STAT1 blocker)
CCOC(=O)N1CCC(N2C(=O)c3ccccc3C2Nc2cc(OC)c(OC)c(OC)c2)CC1 (stereo unspecified)	Platelet DG rel 64
CC(C)c1ccc(OCc2cccc(C(=O)N/N=C/c3cccnc3)c2)cc1	STAT3 inh 56.8, PPC-1+TRAIL kill 64.0, STAT1 blocker 36.1 (no result: TAG inh)
CCOC(=O)c1c[nH]c(=S)n(-c2ccccc2)c1=O	none (no result: STAT3 inh, Hep lipid drop, PPC-1+TRAIL kill, STAT1 blocker)
COc1cccc(-c2[nH]nc3c2C(c2ccoc2)C(C#N)=C(N)O3)c1 (stereo unspecified)	none (no result: TAG inh)
CCOc1cc(N2CCOCC2)c(OCC)cc1NC(=O)c1cc(S(=O)(=O)N2CCOCC2)ccc1F	none (no result: STAT3 inh, Hep lipid drop, PPC-1+TRAIL kill, Platelet DG rel, STAT1 blocker)
Clc1cccc(Nc2ncnc3ccc(Br)cc23)c1	none (no result: Hep lipid drop, TAG inh)
COc1ccc(C=O)c(OCc2cn(CC(=O)c3ccc(O)cc3)nn2)c1	none (no result: STAT3 inh, Hep lipid drop, PPC-1+TRAIL kill, Platelet DG rel, STAT1 blocker)
Cc1nc2sccn2c(=O)c1S(=O)(=O)NC(C)c1ccccc1 (stereo unspecified)	Platelet DG rel 63.4 (no result: STAT3 inh, PPC-1+TRAIL kill, STAT1 blocker)
Cc1cc(C(=O)CSc2nnc(-c3ccccc3)n2-c2ccccc2)c(C)n1-c1ncn[nH]1	none (no result: Hep lipid drop)
COc1ccc(NC(=O)CSc2nc3ccccc3nc2N2CCCC2)cc1	Hep lipid drop 50 (no result: STAT3 inh, PPC-1+TRAIL kill, STAT1 blocker)
COc1ccc(-c2cc(C(=O)c3c(N)n(C)c(=O)n(C)c3=O)c3ccccc3n2)cc1	PPC-1+TRAIL kill 77 (no result: STAT3 inh, STAT1 blocker)
COc1cccc(C(C)(O)c2nc(-c3cc(F)cc(F)c3)cs2)c1 (stereo unspecified)	none (no result: STAT3 inh, Hep lipid drop, PPC-1+TRAIL kill, Platelet DG rel, STAT1 blocker)
CCOc1ccc(OCc2cccc(C(=O)N/N=C/c3cccnc3)c2)cc1	STAT3 inh 95.5, STAT1 blocker 62.3 (no result: TAG inh)
CCSc1nnc(NC(=O)CSc2nc3c(cc2C#N)CCCC3)s1	none (no result: Hep lipid drop, TAG inh)
